ChEMBL document CHEMBL1275426, “Apoptosis induced by aminoglycosides in LLC-PK1 Cells: comparative study of neomycin, gentamicin, amikacin, and isepamicin using electroporation” (Antimicrob Agents Chemother, 2008)
Active and inactive are the calls of the source. The rule behind the calls is not given here.

Key:
LLC-PK1 [1] = test: Induction of apoptosis in pig LLC-PK1 cells at 0.192 to 0.384 mM after 24 hrs electoporated in presence of compound; format: functional, cell-based; details: Sus scrofa
Summary of the method: (§1)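 LLC-PK1 cells were electroporated with or without aminoglycoside at increasing concentrations, up to 0.384 mM, present during the pulse. Cells were then returned to aminoglycoside-free medium. Apoptotic nuclei were enumerated 24 h later. Values are mean ± SD, n = 3, by two-tailed ANOVA against controls.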

LLC-PK1 [2] = test: Induction of apoptosis in pig LLC-PK1 cells at 0.064 mM after 24 hrs electoporated in presence of compound; format: functional, cell-based; details: Sus scrofa; summary of the method: as §1
LLC-PK1 [3] = test: Induction of necrosis in pig LLC-PK1 cells assessed as lactate dehydrogenase release; format: functional, cell-based; details: Sus scrofa
LLC-PK1 [4] = test: Induction of apoptosis in pig LLC-PK1 cells at 6 mM after 2 days by DAPI staining; format: functional, cell-based; details: Sus scrofa
Summary of the method: (§2)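 LLC-PK1 cells were incubated without drug or with 2 mM or 6 mM aminoglycoside for up to 3 days. Nuclei were stained with DAPI, and the percentage of apoptotic nuclei was counted by microscopy. Camptothecin at 14.3 μM served as positive control. Values are mean ± SD, n = 3, by two-tailed ANOVA against matched controls.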

LLC-PK1 [5] = test: Induction of apoptosis in pig LLC-PK1 cells upto 9 mM after 2 days by DAPI staining; format: functional, cell-based; details: Sus scrofa
Summary of the method: (§3)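 LLC-PK1 cells were incubated for 48 h over a concentration series: 0 to 3 mM, or 3 to 9 mM. Apoptotic nuclei were scored as a percentage by DAPI staining under the microscope. Values are mean ± SD, n = 3, by two-tailed ANOVA against drug-free cells.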

Homo sapiens = test: Drug uptake in human at 15 mg/kg; format: ADME, organism-based; set-up: dose 15 mg/kg; details: in vivo
LLC-PK1 [6] = test: Induction of apoptosis in pig LLC-PK1 cells at 6 mM after 3 days by DAPI staining; format: functional, cell-based; details: Sus scrofa; summary of the method: as §2
LLC-PK1 [7] = test: Induction of apoptosis in pig LLC-PK1 cells at 6 mM after 1 day by DAPI staining; format: functional, cell-based; details: Sus scrofa; summary of the method: as §2
LLC-PK1 [8] = test: Induction of apoptosis in pig LLC-PK1 cells assessed as caspase 3 activity at 2 mM after 1 day […]; format: functional, cell-based; details: Sus scrofa
Summary of the method: (§4)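 Renal LLC-PK1 cells were incubated up to 3 days with 2 mM drug in continuous exposure. Caspase 3 activity was measured with the fluorogenic substrate N-acetyl-Asp-Glu-Val-Asp-7-amido-4-methylcoumarin and expressed as % of matched untreated controls. The positive control was camptothecin at 14.3 μM. Values are mean ± SD, n = 3, by two-tailed ANOVA against matched controls.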

LLC-PK1 [9] = test: Induction of apoptosis in pig LLC-PK1 cells at 2 mM by DAPI staining; format: functional, cell-based; details: Sus scrofa, TDE = time-dependent effect; summary of the method: as §2
LLC-PK1 [10] = test: Induction of apoptosis in pig LLC-PK1 cells measured at 0 to 3 mM after 2 days by DAPI staining; format: functional, cell-based; details: Sus scrofa; summary of the method: as §3
LLC-PK1 [11] = test: Induction of apoptosis in pig LLC-PK1 cells assessed as caspase 3 activity at 2 mM after 2 days […]; format: functional, cell-based; details: Sus scrofa; summary of the method: as §4
LLC-PK1 [12] = test: Induction of apoptosis in pig LLC-PK1 cells at 0.1mM after 24 hrs electoporated in presence of compound; format: functional, cell-based; details: Sus scrofa; summary of the method: as §1

Compound: CN[C@@H]1[C@@H](O)[C@@H](O[C@@H]2[C@@H](O)[C@H](O[C@H]3O[C@H](CN)[C@@H](O)[C@H](O)[C@H]3O)[C@@H](N)C[C@H]2NC(=O)[C@@H](O)CN)OC[C@]1(C)O
- Activity (LLC-PK1 [1]): Active

Compound: NC[C@@H]1O[C@H](O[C@H]2[C@@H](O)[C@H](O[C@@H]3[C@@H](O)[C@H](N)C[C@H](N)[C@H]3O[C@H]3O[C@H](CN)[C@@H](O)[C@H](O)[C@H]3N)O[C@@H]2CO)[C@H](N)[C@@H](O)[C@@H]1O
- Activity (LLC-PK1 [2]): Active

Compound: NCC[C@H](O)C(=O)N[C@@H]1C[C@H](N)[C@@H](O[C@H]2O[C@H](CN)[C@@H](O)[C@H](O)[C@H]2O)[C@H](O)[C@H]1O[C@H]1O[C@H](CO)[C@@H](O)[C@H](N)[C@H]1O [AMIKACIN]
- Activity (LLC-PK1 [3]): inactive
- Activity (LLC-PK1 [4]): inactive
- Activity (LLC-PK1 [5]): inactive
- Drug uptake (Homo sapiens): 25.6 µmol/kg
- Activity (LLC-PK1 [6]): Active
- Activity (LLC-PK1 [7]): inactive

Compound: GENTAMICIN [listing 1 of 2 here]
- Drug uptake (Homo sapiens): 8.56 µmol/kg

Compound: GENTAMICIN [listing 2 of 2 here]
- Activity (LLC-PK1 [8]): Active
- Activity (LLC-PK1 [9]): tde
- Activity (LLC-PK1 [10]): Dose-dependent effect
- Activity (LLC-PK1 [11]): Active
- Activity (LLC-PK1 [12]): Active
